In ChEMBL document CHEMBL1667806, “Synthesis and evaluation of anti-tubercular activity of new dithiocarbamate sugar derivatives” (2011):
Converted amounts (≈) assume the structure as drawn.

Assays:
[1] = microbe, parasite or virus in culture; format: functional, Mycobacterium bovis BCG str. Tokyo 172; conditions: Mycobacterium tuberculosis variant bovis BCG
[2] = system: Mycolicibacterium smegmatis; assay: microbe, parasite or virus in culture; format: functional; conditions: JATA 64.01
[3] = system: Mycobacterium tuberculosis; assay: Antimycobacterial activity against Mycobacterium tuberculosis H37Rv; format: functional
Mycobacterium avium = assay: microbe, parasite or virus in culture; format: functional, Mycobacterium avium subsp. avium ATCC 25291; conditions: ATCC 2529
Staphylococcus aureus [4] = assay: Antimicrobial activity against Staphylococcus aureus; format: functional
Staphylococcus aureus [5] = assay: microbe, parasite or virus in culture; format: functional; conditions: 873
Escherichia coli [6] = assay: Antimicrobial activity against Escherichia coli DH5alpha; format: functional; conditions: DH5[alpha]
[7] = microbe, parasite or virus in culture; format: functional, Mycobacterium avium subsp. hominissuis; conditions: Mycobacterium avium, 104
Staphylococcus aureus [8] = assay: Antimicrobial activity against methicillin-resistant Staphylococcus aureus MF490; format: functional
[9] = system: Mycobacterium tuberculosis; assay: Antimycobacterial activity against drug-sensitive Mycobacterium tuberculosis isolate 8; format: functional
In short: (§1)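 MIC by broth dilution in Middlebrook 7H9 broth supplemented with albumin, dextrose and catalase.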

[10] = system: Mycobacterium tuberculosis; assay: Antimycobacterial activity against drug-sensitive Mycobacterium tuberculosis isolate 9; format: functional
In short: as §1

Staphylococcus aureus [11] = assay: Antimicrobial activity against drug-sensitive Staphylococcus aureus RN4220; format: functional
[12] = system: Mycobacterium tuberculosis; assay: Antimycobacterial activity against drug-sensitive Mycobacterium tuberculosis isolate 1; format: functional
Pseudomonas aeruginosa = assay: Antibacterial activity against drug-sensitive Pseudomonas aeruginosa PAO1; format: functional
Klebsiella pneumoniae = assay: Antibacterial activity against […] Klebsiella pneumoniae ATCC BAA-1705; format: functional
Staphylococcus aureus [13] = assay: Antimicrobial activity against drug-sensitive Staphylococcus aureus 209PJC-1; format: functional
[14] = system: Mycobacterium tuberculosis; assay: Antimycobacterial activity against drug-sensitive Mycobacterium tuberculosis isolate 14; format: functional
In short: as §1

Enterococcus faecalis [15] = assay: Antimicrobial activity against AGs-resistant Enterococcus faecalis ATCC 19433; format: functional
[16] = system: Mycobacterium tuberculosis; assay: Antimycobacterial activity against drug-sensitive Mycobacterium tuberculosis isolate 15; format: functional
In short: as §1

[17] = system: Mycobacterium tuberculosis; assay: Antimycobacterial activity against drug-sensitive Mycobacterium tuberculosis isolate 16; format: functional
In short: as §1

[18] = system: Mycobacterium tuberculosis; assay: Antimycobacterial activity against drug-sensitive Mycobacterium tuberculosis isolate 3; format: functional
In short: as §1

Enterococcus faecalis [19] = assay: Antimicrobial activity against AGs-resistant Enterococcus faecalis ATCC 19434; format: functional
[20] = system: Mycobacterium tuberculosis; assay: Antimycobacterial activity against drug-sensitive Mycobacterium tuberculosis isolate 2; format: functional
In short: as §1

[21] = system: Mycobacterium tuberculosis; assay: Antimycobacterial activity against drug-sensitive Mycobacterium tuberculosis isolate 7; format: functional
In short: as §1

[22] = system: Mycobacterium tuberculosis; assay: Antimycobacterial activity against drug-sensitive Mycobacterium tuberculosis isolate 11; format: functional
In short: as §1

[23] = system: Mycobacterium tuberculosis; assay: Antimycobacterial activity against drug-sensitive Mycobacterium tuberculosis isolate 17; format: functional
In short: as §1

[24] = system: Mycobacterium tuberculosis; assay: Antimycobacterial activity against drug-sensitive Mycobacterium tuberculosis isolate 13; format: functional
In short: as §1

[25] = system: Mycobacterium tuberculosis; assay: Antimycobacterial activity against drug-sensitive Mycobacterium tuberculosis isolate 12; format: functional
In short: as §1

[26] = system: Mycobacterium tuberculosis; assay: Antimycobacterial activity against drug-sensitive Mycobacterium tuberculosis isolate 20; format: functional
In short: as §1

[27] = system: Mycobacterium tuberculosis; assay: Antimycobacterial activity against drug-sensitive Mycobacterium tuberculosis isolate 19; format: functional
In short: as §1

[28] = system: Mycobacterium tuberculosis; assay: Antimycobacterial activity against drug-sensitive Mycobacterium tuberculosis isolate 4; format: functional
In short: as §1

Escherichia coli [29] = assay: Antimicrobial activity against drug-sensitive Escherichia coli JM109; format: functional
[30] = system: Mycobacterium tuberculosis; assay: Antimycobacterial activity against drug-sensitive Mycobacterium tuberculosis isolate 18; format: functional
In short: as §1

[31] = system: Mycobacterium tuberculosis; assay: Antimycobacterial activity against drug-sensitive Mycobacterium tuberculosis isolate 10; format: functional
In short: as §1

[32] = system: Mycobacterium tuberculosis; assay: Antimycobacterial activity against drug-sensitive Mycobacterium tuberculosis isolate 6; format: functional
In short: as §1

[33] = system: Mycobacterium tuberculosis; assay: Antimycobacterial activity against drug-sensitive Mycobacterium tuberculosis isolate 5; format: functional
In short: as §1

CCN(CC)C(=S)[S-].[Na+] [DITIOCARB SODIUM]
MIC [1]: 3.13 µg/mL
MIC [2]: > 100 µg/mL
MIC [3]: 3.13 µg/mL

CC[C@@H](CO)NCCN[C@@H](CC)CO [ETHAMBUTOL]
MIC [1]: 1.5 µg/mL (≈ 7.34 µM)
MIC (Mycobacterium avium): 1.6 µg/mL (≈ 7.83 µM)
MIC (Staphylococcus aureus [4]): > 100 µg/mL
MIC (Staphylococcus aureus [5]): > 100 µg/mL
MIC [3]: 2.5 µg/mL (≈ 12.2 µM)
MIC (Escherichia coli [6]): > 100 µg/mL
MIC [7]: 1.6 µg/mL (≈ 7.83 µM)

C[C@@H](O)[C@H]1C(=O)N2C(C(=O)O)=C(SCCNC=N)C[C@H]12 [IMIPENEM ANHYDROUS]
MIC [1]: 3.13 µg/mL (≈ 10.5 µM)
MIC (Staphylococcus aureus [4]): 0.1 µg/mL (≈ 0.334 µM)
MIC (Staphylococcus aureus [5]): 0.1 µg/mL (≈ 0.334 µM)
MIC [3]: 3.13 µg/mL (≈ 10.5 µM)
MIC (Escherichia coli [6]): 0.1 µg/mL (≈ 0.334 µM)

NNC(=O)c1ccncc1 [ISONIAZID]
MIC [1]: 0.04 µg/mL (≈ 0.292 µM)
MIC (Mycobacterium avium): 3.13 µg/mL (≈ 22.8 µM)
MIC (Staphylococcus aureus [4]): > 100 µg/mL
MIC (Staphylococcus aureus [5]): > 100 µg/mL
MIC [3]: 0.04 µg/mL (≈ 0.292 µM)
MIC (Escherichia coli [6]): > 100 µg/mL
MIC [7]: 1.56 µg/mL (≈ 11.4 µM)

NC[C@H]1O[C@H](O[C@H]2[C@H](O)[C@@H](O[C@H]3O[C@H](CO)[C@@H](O)[C@H](N)[C@H]3O)[C@H](N)C[C@@H]2N)[C@H](O)[C@@H](O)[C@@H]1O [KANAMYCIN]
MIC [1]: 0.3 µg/mL (≈ 0.619 µM)
MIC (Mycobacterium avium): 3.13 µg/mL (≈ 6.46 µM)
MIC (Staphylococcus aureus [4]): 12.5 µg/mL (≈ 25.8 µM)
MIC (Staphylococcus aureus [5]): > 100 µg/mL
MIC [3]: 1.56 µg/mL (≈ 3.22 µM)
MIC (Escherichia coli [6]): 12.5 µg/mL (≈ 25.8 µM)
MIC [7]: 3.13 µg/mL (≈ 6.46 µM)

CC(=O)N[C@@H]1[C@@H](O)[C@H](O)[C@@H](CO)O[C@H]1O [N-ACETYLGLUCOSAMINE]
MIC [1]: > 100 µg/mL
MIC (Mycobacterium avium): > 100 µg/mL
MIC (Staphylococcus aureus [4]): > 100 µg/mL
MIC (Staphylococcus aureus [5]): > 100 µg/mL
MIC [3]: > 100 µg/mL
MIC (Escherichia coli [6]): > 100 µg/mL
MIC [7]: > 100 µg/mL

CC1(C)S[C@@H]2[C@H](NC(=O)Cc3ccccc3)C(=O)N2[C@H]1C(=O)O [PENICILLIN G]
MIC [1]: 500 µg/mL (≈ 1500 µM)
MIC (Staphylococcus aureus [4]): 31.3 µg/mL (≈ 93.6 µM)
MIC (Staphylococcus aureus [5]): > 500 µg/mL
MIC [3]: 500 µg/mL (≈ 1500 µM)
MIC (Escherichia coli [6]): 25 µg/mL (≈ 74.8 µM)

N.S=C(S)N1CCCC1 [PYRROLIDINE DITHIOCARBAMIC ACID, AMMONIUM SALT]
MIC [1]: 0.4 µg/mL
MIC (Staphylococcus aureus [8]): 8 µg/mL
MIC [9]: 0.4 µg/mL
MIC [10]: 0.2 µg/mL
MIC (Staphylococcus aureus [11]): 8 µg/mL
MIC [12]: 0.2 µg/mL
MIC (Pseudomonas aeruginosa): > 32 µg/mL
MIC (Klebsiella pneumoniae): > 32 µg/mL
MIC (Staphylococcus aureus [13]): 8 µg/mL
MIC (Mycobacterium avium): 3.13 µg/mL
MIC [14]: 0.2 µg/mL
MIC [2]: > 100 µg/mL
MIC (Staphylococcus aureus [4]): 12.5 µg/mL
MIC (Enterococcus faecalis [15]): 32 µg/mL
MIC (Staphylococcus aureus [5]): 12.5 µg/mL
MIC [16]: 0.2 µg/mL
MIC [17]: 0.2 µg/mL
MIC [18]: 0.2 µg/mL
MIC (Enterococcus faecalis [19]): 32 µg/mL
MIC [20]: 0.2 µg/mL
MIC [21]: 0.4 µg/mL
MIC [22]: 0.2 µg/mL
MIC [23]: 0.2 µg/mL
MIC [24]: 0.4 µg/mL
MIC [25]: 0.2 µg/mL
MIC [3]: 0.2 µg/mL
MIC [26]: 0.4 µg/mL
MIC [27]: 0.4 µg/mL
MIC (Escherichia coli [6]): 12.5 µg/mL
MIC [28]: 0.2 µg/mL
MIC (Escherichia coli [29]): > 32 µg/mL
MIC [7]: 3.13 µg/mL
MIC [30]: 0.2 µg/mL
MIC [31]: 0.2 µg/mL
MIC [32]: 0.2 µg/mL
MIC [33]: 0.2 µg/mL

CO[C@H]1/C=C/O[C@@]2(C)Oc3c(C)c(O)c4c(O)c(c(/C=N/N5CCN(C)CC5)c(O)c4c3C2=O)NC(=O)/C(C)=C\C=C\[C@H](C)[C@H](O)[C@@H](C)[C@@H](O)[C@@H](C)[C@H](OC(C)=O)[C@@H]1C [RIFAMPIN]
MIC [1]: 0.004 µg/mL (≈ 0.00486 µM)
MIC (Mycobacterium avium): < 0.05 µg/mL
MIC (Staphylococcus aureus [4]): 0.002 µg/mL (≈ 0.00243 µM)
MIC (Staphylococcus aureus [5]): 0.004 µg/mL (≈ 0.00486 µM)
MIC [3]: 0.004 µg/mL (≈ 0.00486 µM)
MIC (Escherichia coli [6]): 50 µg/mL (≈ 60.8 µM)
MIC [7]: 0.25 µg/mL (≈ 0.304 µM)

CN(C)C(=S)[S-].[Na+] [SODIUM DIMETHYLCARBAMODITHIOATE]
MIC [1]: 1.56 µg/mL
MIC (Mycobacterium avium): > 100 µg/mL
MIC [2]: > 100 µg/mL
MIC (Staphylococcus aureus [4]): > 100 µg/mL
MIC (Staphylococcus aureus [5]): > 100 µg/mL
MIC [3]: 1.56 µg/mL
MIC (Escherichia coli [6]): > 100 µg/mL
MIC [7]: > 100 µg/mL

CN[C@@H]1[C@H](O[C@H]2[C@H](O[C@H]3[C@H](O)[C@@H](O)[C@H](N=C(N)N)[C@@H](O)[C@@H]3N=C(N)N)O[C@@H](C)[C@]2(O)C=O)O[C@@H](CO)[C@H](O)[C@H]1O [STREPTOMYCIN]
MIC [1]: 0.2 µg/mL (≈ 0.344 µM)
MIC (Mycobacterium avium): 3.13 µg/mL (≈ 5.38 µM)
MIC (Staphylococcus aureus [4]): 50 µg/mL (≈ 86 µM)
MIC (Staphylococcus aureus [5]): > 100 µg/mL
MIC [3]: 0.39 µg/mL (≈ 0.671 µM)
MIC (Escherichia coli [6]): 50 µg/mL (≈ 86 µM)
MIC [7]: 1.56 µg/mL (≈ 2.68 µM)
